A selection: hits, their analogues and other compounds. The true share with any hit is near 2.8%.
SIRT5 inh – inhibitors of human sirtuin-5 desuccinylase; AID 652115; inhibition, % at 15 µM; Q9NXA8; actives 1.1% (n = 330,000); Purified SirT5, succinyl-peptide AMC, trypsin-coupled fluorescence; in the data active = inhibition above about 15%; inconclusive = no clear call, values can overlap the other calls
Target sequence (Q9NXA8 whole entry, looked up): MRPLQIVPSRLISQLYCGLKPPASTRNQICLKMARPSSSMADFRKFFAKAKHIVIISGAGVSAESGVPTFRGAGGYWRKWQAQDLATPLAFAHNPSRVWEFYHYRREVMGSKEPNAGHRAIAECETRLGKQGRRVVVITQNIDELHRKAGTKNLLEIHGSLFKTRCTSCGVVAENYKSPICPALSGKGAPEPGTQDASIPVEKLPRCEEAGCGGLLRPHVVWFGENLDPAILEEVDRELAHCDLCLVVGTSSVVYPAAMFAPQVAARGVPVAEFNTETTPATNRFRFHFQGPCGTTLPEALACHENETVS
DENV2 CPE – protects cells from dengue virus 2 cytopathic effect | AID 651640 | CPE inhibition, % at 9.99 µM | actives 1.7% (n = 350,000) | DENV2-infected cells, cytopathic effect rescue, plate reader; in the data active = CPE inhibition above about 20%, passing the limit was not always enough; inconclusive = no clear call, values can overlap the other calls; tested in BHK-21 cells
E-sel inducer – induces E-selectin expression in human endothelial cells. P16581. HUVEC E-selectin immunofluorescence imaging; normalized: neutral wells 0, TNF-alpha wells 100. activation, % at 7.58 µM. actives 0.37% (n = 260,000). AID 686992;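 active = mean E-selectin-positive cell signal at least 10% of the positive control, reached in at least 60% of replicates, without over 20% cell loss; inconclusive = no rule given, readout overlaps actives, possibly toxicity-flagged; inactive = the rest, including those meeting only one limit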
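System: HUVEC, human umbilical vein endothelial cells; quantity: 3,000 cells/well; buffer or medium: EGM-2 medium, gelatin-coated wells; dosing: single-point compound dose; detection: immunofluorescence imaging; evaluation: % PE-positive cells; benchmarks: TNF-alpha, DMSO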
Each line names hits and unclear results; the compound was inactive in the other large screens; ! = a repeat was not active.

COc1ccccc1NC(=O)N1CCCCN2[C@@H](CO)[C@@H](c3ccc(C#CC4CC4)cc3)[C@@H]2C1	none (no result: E-sel inducer)
CCS(=O)(=O)N1CCCCN2[C@H](CO)[C@H](c3ccc(-c4cccc(C#N)c4)cc3)[C@H]2C1	none
COc1cccc(NC(=O)N2[C@@H]3CNC[C@H]2C3c2ccc(-c3ccccc3)cc2)c1 (some centres undefined)	DENV2 CPE 99!
O=C(C[C@@H]1C[C@H]2c3cc(NS(=O)(=O)c4ccccc4)ccc3O[C@H]2[C@H](CO)O1)NCC1CC1	none
CC(C)n1cc(CN2CCCC(CNS(=O)(=O)c3cccc4cccnc34)C2)cn1 (centres undefined)	DENV2 CPE 22
Cc1noc(C)c1S(=O)(=O)Nc1ccc2c(c1)C(=O)N([C@@H](C)CO)C[C@@H](C)[C@@H](CN(C)C(=O)Nc1ccc(C(F)(F)F)cc1)OCCCC[C@H](C)O2	none
C[C@H]1CN([C@@H](C)CO)C(=O)Cc2cc(NC(=O)Nc3ccc4c(c3)OCO4)ccc2O[C@@H]1CN(C)Cc1ccc(-c2ccccc2)cc1	none (no result: E-sel inducer)
CNC[C@@H]1OCCCC[C@H](C)Oc2ccc(NC(=O)CCC(F)(F)F)cc2C(=O)N([C@H](C)CO)C[C@@H]1C	none (no result: SIRT5 inh, DENV2 CPE)
Nc1ncc([N+](=O)[O-])c(Oc2ccccc2F)n1	none
CN(C)c1ccc(C(=O)c2ccccc2C(=O)O)cc1[N+](=O)[O-]	SIRT5 inh 28 (no result: E-sel inducer)
C[C@@H]1CCCCO[C@@H](CN(C)C(=O)CCCN(C)C)[C@H](C)CN([C@@H](C)CO)C(=O)c2cc(NC(=O)c3ccncc3)ccc2O1	none (no result: SIRT5 inh)
COc1ccc(CN(C)C[C@H]2Oc3ccc(NS(=O)(=O)c4ccc(Cl)cc4)cc3CC(=O)N([C@H](C)CO)C[C@H]2C)cc1	none
O=C(Nc1ccccc1)N1C[C@@H]2[C@H](c3ccccc31)[C@@H](CO)N2C(=O)c1ccccn1	DENV2 CPE 71
O=C(N[C@@H]1CC[C@@H](CCn2cc(C3CCCC3)nn2)O[C@H]1CO)c1cccnc1	DENV2 CPE 29
CCN1C[C@@H]2[C@@H]3C(=O)N(C)C(=O)[C@@H]3[C@](CC)(C(=O)OC)N2C1=NC	none
Cc1noc(C)c1S(=O)(=O)Nc1ccc2c(c1)CC(=O)N([C@@H](C)CO)C[C@@H](C)[C@H](CN(C)Cc1ccncc1)O2	none (no result: DENV2 CPE, E-sel inducer)
COc1ccc(S(=O)(=O)Nc2cccc3c2O[C@@H](CN(C)C(=O)Nc2c(C)noc2C)[C@H](C)CN([C@H](C)CO)C3=O)cc1	none
C[C@H](CO)N1C[C@H](C)[C@@H](CN(C)CC2CC2)Oc2ccc(NC(=O)Cc3ccccc3)cc2C1=O	none
O=C(Nc1cc(C(F)(F)F)cc(C(F)(F)F)c1)Nc1cnn(-c2ccc([N+](=O)[O-])cc2)c1C(F)(F)F	E-sel inducer 74 (no result: SIRT5 inh)
COCC(=O)N(C)C[C@@H]1Oc2ncc(C#C[C@H](C)O)cc2C(=O)N([C@@H](C)CO)C[C@H]1C	none
CN1C[C@H]2[C@@H](c3ccccc31)[C@H](CO)N2C(=O)c1ccccn1	DENV2 CPE 28
COc1ccc(-c2ccc3c(c2)[C@H]2[C@H](CCN2C(=O)c2cnccn2)[C@H](CO)N3)cc1	none
O=C(c1ccccc1F)N1C[C@H]2[C@@H](c3ccccc31)[C@H](CO)N2C(=O)c1ccncc1	DENV2 CPE 22
COc1ccc(C(NC(=O)C2CCN(CCc3ccccc3)CC2)c2ccccn2)cc1 (centres undefined)	SIRT5 inh 15
CCS(=O)(=O)NCC[C@H]1CC[C@H](NC(=O)C2CCC2)[C@H](CO)O1	none
CCCC(=O)Nc1ccc2c(c1)C(=O)N(C)C[C@H](OC)[C@@H](C)CN(Cc1ccc(-c3ccccn3)cc1)[C@H](C)CO2	DENV2 CPE 36 (no result: SIRT5 inh)
O=S1(=O)CC(N2CCSCC2)CN1Cc1cn(Cc2ccc(Cl)cc2)nn1 (centres undefined)	none
CO[C@@H](CN(C)S(=O)(=O)c1ccc(F)cc1)[C@H](C)CN(C(=O)Nc1ccccc1F)[C@H](C)CO	none
CC(C)NC(=O)Nc1ccc2c(c1)C(=O)N(C)[C@H]1CC[C@@H](CC(=O)NCC3CCCCC3)O[C@H]1CO2	DENV2 CPE 35.0
CC(=O)N1[C@@H](CO)[C@@H](c2ccc(C3=CCCC3)cc2)C12CN(C(=O)NC(C)C)C2	DENV2 CPE 41
CC(=O)N1c2ccccc2[C@H](C)[C@H]1C	DENV2 CPE 69.6 (no result: SIRT5 inh)
COc1cc(NC(=S)N2CCN(C)CC2)c(OC)cc1Cl	none (no result: E-sel inducer)
C[C@H](CO)N1C[C@H](C)[C@@H](CN(C)C)Oc2cc(C#Cc3ccccc3F)ccc2S1(=O)=O	E-sel inducer 104
Cc1noc(C)c1S(=O)(=O)N(C)C[C@@H]1OCCCC[C@H](C)Oc2ccc(NS(=O)(=O)c3ccc(Cl)cc3)cc2C(=O)N([C@@H](C)CO)C[C@H]1C	none
O=C(C[C@@H]1CC[C@@H](NS(=O)(=O)c2ccc(F)cc2)[C@H](CO)O1)NC1CCC1	none
O=C(COC(=O)CC1CC2CCC1C2)Nc1ccc(F)cc1 (centres undefined)	SIRT5 inh 111.9
COc1ccc(NC(=O)N(C)C[C@@H]2Oc3ncc(C#CCN(C)C)cc3C(=O)N([C@H](C)CO)C[C@H]2C)cc1	none
CCC(=O)N1C[C@H](C)[C@@H](OC)CN(C)C(=O)c2cc(NC(=O)Nc3cccc(F)c3)ccc2OC[C@@H]1C	none
CN(CC(=O)Nc1ccccc1C(F)(F)F)C(=O)c1ccc(N2C(=O)CCC2=O)cc1	SIRT5 inh 17
CCC(c1nnnn1-c1c(C)cccc1C)N1CCN(C/C=C/c2ccccc2)CC1 (centres undefined)	DENV2 CPE 106.3
O=C(c1cnccn1)N1CC(=O)N2[C@H](CO)[C@H](c3ccc(C#CCc4ccccc4)cc3)[C@@H]2C1	none
COc1ccc(S(=O)(=O)Nc2ccc3c(c2)C(=O)N([C@@H](C)CO)C[C@H](C)[C@@H](CN(C)S(=O)(=O)c2cn(C)cn2)OCCCC[C@H](C)O3)cc1	none
C[C@H]1CN([C@@H](C)CO)C(=O)c2cc(NC(=O)Nc3ccc(F)cc3)ccc2O[C@@H]1CN(C)Cc1ccccc1	none
C[C@H]1CN([C@@H](C)CO)C(=O)c2cc(-c3ccc(C#N)cc3)cnc2O[C@H]1CN(C)C(=O)Nc1ccccc1	none
COC(=O)C[C@@H]1CC[C@@H]2[C@H](COC[C@@H](O)CN2CCC(F)(F)F)O1	none (no result: SIRT5 inh)
COc1ccc(C(=O)c2[nH]c(N)c(C(=O)NCCc3c[nH]c4ccccc34)c2-c2ccccc2C(F)(F)F)cc1	none (no result: SIRT5 inh)
COCCN(C(=S)Nc1cccc(C)c1)C(C)c1cccs1 (centres undefined)	DENV2 CPE 30
COc1ccccc1CNc1ncccc1[N+](=O)[O-]	SIRT5 inh 15.8
C[C@H](CO)N1C[C@H](C)[C@H](CN(C)Cc2ccc(C(F)(F)F)cc2)OCCCC[C@H](C)Oc2ccc(NS(=O)(=O)c3cn(C)cn3)cc2C1=O	none
CCC(=O)N1C[C@H](C)[C@@H](OC)CN(C)C(=O)c2cc(NC(=O)NC3CCCC3)ccc2OC[C@H]1C	DENV2 CPE 43 (no result: SIRT5 inh)
COc1ccc(C)cc1S(=O)(=O)n1nc(C)cc1C	none (no result: E-sel inducer)
O=C1CN(C(=O)COc2ccc(Cl)c(Cl)c2)c2ccccc2N1	none (no result: E-sel inducer)
CO/N=C/C(c1ccc(Cl)nc1)S(=O)(=O)c1ccccc1 (centres undefined)	SIRT5 inh 21 (no result: E-sel inducer)
C[C@@H]1CN([C@H](C)CO)S(=O)(=O)c2ccc(C#Cc3ccccc3)cc2O[C@@H]1CN(C)C(=O)C1CC1	none
O=C(Nc1ccc2c(c1)OCO2)c1cccc2c1C(=O)N(C1CCCCC1)C2	none (no result: E-sel inducer)
O=C(Nc1cc(=O)[nH]c2ncnn12)c1ccco1	none (no result: E-sel inducer)
CCCNC(=O)N(C)C[C@H]1Oc2cc(C#C[C@H](C)O)ccc2S(=O)(=O)N([C@@H](C)CO)C[C@@H]1C	SIRT5 inh 18
C[C@H](CO)N1C[C@H](C)[C@H](CN(C)Cc2ccc(Cl)c(Cl)c2)Oc2ccc(NC(=O)Cc3ccccc3)cc2CC1=O	none

Screens: PubChem BioAssay, Broad Institute
